Measured values gathered from unrelated publications.
Cell line: HepG2
Effect on: cell growth or viability

SMILES	method	time	CC50 [µM]
COCC(=O)N1CCC[C@@H](C(=O)NCc2nc(-c3ccccc3)cs2)C1	ATP luminescence	96 h	> 50
Cn1nc2c(=O)n(C3CC3)ncc2c1[C@](O)(c1cnc(C(F)(F)F)c(Cl)c1)C(F)(F)F	ATP luminescence	–	38
COCC(=O)N1CCC[C@H](C(=O)NCc2nc(-c3ccc(C#N)cc3)cs2)C1	ATP luminescence	96 h	> 50
O[C@@H](CN[C@H](COCC1CC1)Cc1ccccc1)c1cc(Cl)cc2c1-c1ccc(Cl)cc1C2	–	48 h	13.8
O=C1c2ccccc2-n2c1nc1ccccc1c2=O	ATP luminescence	–	6 to 9
CCCCCCCNCC(O)c1cc(Cl)cc2c1-c1ccc(Cl)cc1C2 (racemic)	–	48 h	5.7
CCOCC(=O)N1CCC[C@H](C(=O)NCc2nc(-c3ccccc3)cs2)C1	ATP luminescence	96 h	> 50
NC1=CC2=NCCc3c[nH]c(c32)C1=O	MTT	72 h	0.1
CCCCCCNC[C@H](O)c1cc(Cl)cc2c1-c1ccc(Cl)cc1C2	–	48 h	4.8
O=C1c2[nH]cc3c2C(=NCC3)c2c(-c3ccc(O)cc3)c[nH]c21	MTT	72 h	0.3
CCOCC(=O)N1CCC[C@H](C(=O)NCc2nc(-c3ccc(C)nc3)cs2)C1	ATP luminescence	96 h	> 50
CCCCCCCCNC[C@@H](O)c1cc(Cl)cc2c1-c1ccc(Cl)cc1C2	–	48 h	9
COC1=CC2=[N+](C)CCc3c[nH]c(c32)C1=O	MTT	72 h	12.5
O[C@@H](CNCCCC(F)(F)F)c1cc(Cl)cc2c1-c1ccc(Cl)cc1C2	–	48 h	13.8
O=C1C(NCCc2ccc(O)cc2)=CC2=NCCc3c[nH]c1c32	MTT	72 h	4
